Calls of active or inactive are those of the source. No cut-off for these calls is given here.

Assay [1] addresses T1, Arachidonate 5-lipoxygenase-activating protein (Homo sapiens) (UniProt P20292).
T1 sequence (whole entry): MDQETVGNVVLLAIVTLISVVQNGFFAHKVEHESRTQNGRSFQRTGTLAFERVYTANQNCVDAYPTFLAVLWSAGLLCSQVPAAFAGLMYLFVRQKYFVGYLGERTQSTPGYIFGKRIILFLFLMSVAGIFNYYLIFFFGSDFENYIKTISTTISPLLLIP
The experiment in a line: Inhibition of FLAP in human neutrophils assessed as suppression of A23187-stimulated 5-LO product formation using arachidonic acid as substrate measured as residual activity at 1 uM preincubated for 15 mins followed by A23187/arachidonic acid addition after 10 mins RP-HPLC/UV analysis relative to control. The method in brief: (§1)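 Neutrophils were isolated from human blood by dextran sedimentation, Nycoprep centrifugation and hypotonic lysis of erythrocytes, then resuspended in PGC buffer (PBS pH 7.4, 1 mg/ml glucose, 1 mM CaCl2). Cells were pre-incubated with compound or vehicle (0.1% DMSO) for 15 min at 37 °C, stimulated with 2.5 µM A23187 for 10 min, and stopped with methanol. Internal standard PGB1. 5-LO products (LTB4, its trans isomers, 5-H(P)ETE) were measured by HPLC.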

For assay [2], the target named is T1, Arachidonate 5-lipoxygenase-activating protein (Homo sapiens). Nature of the assay: Inhibition of FLAP in human neutrophils assessed as suppression of A23187-stimulated 5-LO product formation using arachidonic acid as substrate measured as residual activity at 10 uM preincubated for 15 mins followed by A23187/arachidonic acid addition after 10 mins RP-HPLC/UV analysis relative to control. The method in brief: as §1

Assay [3] has the same target. The experiment in a line: Inhibition of FLAP (unknown origin) expressed in HEK293 cells co-expressing 5-LO assessed as suppression of A23187-stimulated 5-LO product formation at 0.3 uM using arachidonic acid as substrate preincubated for 15 mins followed by A23187/substrate addition by RP-HPLC analysis. Format: cell-based.
Assay [4] addresses T2, Arachidonate 5-lipoxygenase-activating protein (Homo sapiens, UniProt P20292).
T2 sequence (P20292 whole entry): T1 sequence (whole entry)
The experiment in a line: (§2) Inhibition of FLAP in human neutrophils assessed as suppression of A23187-stimulated 5-LO product formation using arachidonic acid as substrate preincubated for 15 mins followed by A23187/arachidonic acid addition after 10 mins RP-HPLC/UV analysis. The method in brief:
as §1

Assay [5] concerns the target T3, Polyunsaturated fatty acid 5-lipoxygenase (Homo sapiens) (UniProt P09917).
T3 sequence (whole entry): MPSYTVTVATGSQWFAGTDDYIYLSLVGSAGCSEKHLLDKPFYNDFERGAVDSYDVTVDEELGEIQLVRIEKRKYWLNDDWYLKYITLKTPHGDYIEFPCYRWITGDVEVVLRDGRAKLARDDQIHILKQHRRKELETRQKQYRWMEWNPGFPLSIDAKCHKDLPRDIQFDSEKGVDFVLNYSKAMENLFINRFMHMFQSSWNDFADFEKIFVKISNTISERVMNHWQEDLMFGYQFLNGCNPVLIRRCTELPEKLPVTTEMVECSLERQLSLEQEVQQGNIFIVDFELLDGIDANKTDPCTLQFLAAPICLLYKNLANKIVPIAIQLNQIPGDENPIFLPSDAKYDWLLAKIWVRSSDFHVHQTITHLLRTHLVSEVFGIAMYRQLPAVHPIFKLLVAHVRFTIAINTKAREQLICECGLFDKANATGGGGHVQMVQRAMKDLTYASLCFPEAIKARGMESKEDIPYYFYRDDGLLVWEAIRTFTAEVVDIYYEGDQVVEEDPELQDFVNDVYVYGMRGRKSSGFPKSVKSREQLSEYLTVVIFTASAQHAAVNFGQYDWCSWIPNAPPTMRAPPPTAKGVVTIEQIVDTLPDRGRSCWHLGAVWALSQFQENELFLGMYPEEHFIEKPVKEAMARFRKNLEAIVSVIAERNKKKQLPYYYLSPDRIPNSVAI
The conditions noted are these: 3 uM.

Assay [6] has as its target T1, Arachidonate 5-lipoxygenase-activating protein (Homo sapiens). The description is as §2. In a few lines:
as §1

Assay [7] shares this target. The experiment in a line: Potency index, ratio of BRP-7 IC50 to compound IC50 for FLAP in human neutrophils.
Assay [8] addresses T2, Arachidonate 5-lipoxygenase-activating protein. Nature of the assay: Inhibition of FLAP in human monocytes assessed as suppression of A23187-stimulated 5-LO product formation using 10 uM arachidonic acid as substrate preincubated for 15 mins followed by A23187/arachidonic acid addition after 10 mins by RP-HPLC/UV analysis. In kind it is cell-based.
The target is the same in assay [9]. Nature of the assay: Inhibition of FLAP in human monocytes assessed as suppression of A23187-stimulated 5-LO product formation preincubated for 15 mins followed by A23187 after 10 mins RP-HPLC/UV analysis. In kind it is cell-based.
For assay [10] the target is unchanged. Nature of the assay: Inhibition of FLAP in human monocytes assessed as suppression of fMLP/LPS-stimulated cys-LT formation preincubated for 15 mins measured after 10 mins by ELISA. Format: cell-based.

`Cc1cccc(COc2ccc3c(c2)nc(C(C)c2ccc(CC(C)C)cc2)n3Cc2ccccc2C(F)(F)F)c1` (stereo not given): the Activity in [1] is 98.2%.

As to `COc1ccc(COc2ccc3c(c2)nc(C(C)c2ccc(CC(C)C)cc2)n3Cc2ccccc2C(F)(F)F)cc1` (stereo not given), the Activity in [2] stood at 80.1%; in assay [1], 81.6%.

As to `CC(C)Cc1ccc(C(C)c2nc3cc(OCc4ccccc4C#N)ccc3n2Cc2ccccc2C(F)(F)F)cc1` (stereo not given), in [1], the Activity came out at 65.2%.

Take `CC(C)=CCOc1ccc2c(c1)nc(C(C)c1ccc(CC(C)C)cc1)n2Cc1ccccc1C(F)(F)F` (stereo not given): in [1], the Activity was found to be 60.2%.

Broadly, the inhibition is the drop in the measured response relative to a control, in per cent. `CC(C)c1ccc2c(c1)c(SC(C)(C)C)c(CC(C)(C)C(=O)O)n2Cc1ccc(Cl)cc1`: the Activity in assay [1] is 2.7%. Also, the inhibition entry in [3] was “Active”.

Usually IC50 stands for the point on the concentration scale where inhibition reaches its midpoint. Take `C=CCOc1ccc2c(c1)nc(C(C)c1ccc(CC(C)C)cc1)n2Cc1ccccc1C(F)(F)F` (stereo not given): in assay [4], the concentration for half-maximal inhibition (IC50) was determined as 170 nM. The Activity in [2] was found to be 0.6%; in [1], 7.5%.

In the case of `CC(C)Cc1ccc(C(C)c2nc3cc(OCc4ccc(C(C)(C)C)cc4)ccc3n2Cc2ccccc2C(F)(F)F)cc1` (stereo not given), the values for the Activity in [2] and in assay [1] were 94% and 94.9%, respectively.

Take `CC(C)Cc1ccc(C(C)c2nc3cc(OCc4ccc(OC(F)(F)F)cc4)ccc3n2Cc2ccccc2C(F)(F)F)cc1` (stereo not given): the Activity in assay [1] stood at 99.9%.

Turning to `CC(C)Cc1ccc(C(C)c2nc3cc(OCc4cccc(F)c4)ccc3n2Cc2ccccc2C(F)(F)F)cc1` (stereo not given), the Activity worked out at 85.9% in [2] and 92% in assay [1].

Take `CC(C)Cc1ccc(C(C)c2nc3cc(OCc4ccccc4C#N)ccc3n2Cc2ccccc2Cl)cc1` (stereo not given): the half-maximal inhibitory concentration (IC50) in [4] amounted to 120 nM. In addition, the Activity in [2] was found to be 15.6%; in [1], 39.9%.

For the molecule `CC(C)Cc1ccc(C(C)c2nc3cc(OCc4ccccc4Cl)ccc3n2Cc2ccccc2C(F)(F)F)cc1` (stereo not given), the Activity in assay [2] and in [1] was 92.2% throughout.

As to `COC(=O)COc1ccc2c(c1)nc(C(C)c1ccc(CC(C)C)cc1)n2Cc1ccccc1C(F)(F)F` (stereo not given), the IC50 in assay [4] was found to be 210 nM. In addition, the Activity in [1] worked out at 1.9%.

As for `CCC#CCOc1ccc2c(c1)nc(C(C)c1ccc(CC(C)C)cc1)n2Cc1ccccc1C(F)(F)F` (stereo not given), the Activity in assay [1] came to 55.6%.

Consider `CC(c1cc2ccccc2s1)N(O)C(N)=O` (stereo not given), for which the inhibition in assay [5] is more than 80%.

Consider `CC(C)Cc1ccc(C(C)c2nc3cc(OCc4ccccn4)ccc3n2Cc2ccccc2C(F)(F)F)cc1` (stereo not given), for which, in assay [4], the IC50 was determined as 150 nM. The Activity in assay [1] stood at 0%.

Take `CC(C)Cc1ccc(C(C)c2nc3cc(OCc4ccccc4C(F)(F)F)ccc3n2Cc2ccccc2C(F)(F)F)cc1` (stereo not given): the Activity in assay [1] came to 90.9%.

Take `CC(C)Cc1ccc(C(C)c2nc3cc(OCc4ccc(C#N)cc4)ccc3n2Cc2ccccc2C(F)(F)F)cc1` (stereo not given): the Activity in assay [1] was 71.1%.

`CC(C)Cc1ccc(C(C)c2nc3cc(C#N)ccc3n2Cc2ccccc2Cl)cc1` (stereo not given): in assay [6], the inhibition result was “Dose-dependent effect”. In addition, the 50% inhibitory concentration (IC50) in assay [4] was determined as 70 nM; in assay [8], 35 nM; in assay [9] it was 26 nM; in assay [10] it was 12 nM. Further, the Activity in [1] turned out to be 0%. In addition, the Ratio IC50 in assay [7] worked out at 4.4. In assay [3], the inhibition entry is “Active”.

With `Cc1ccccc1COc1ccc2c(c1)nc(C(C)c1ccc(CC(C)C)cc1)n2Cc1ccccc1C(F)(F)F` (stereo not given), the Activity in assay [2] was 89.7%; in [1], 97.1%.

Regarding `CCCCOc1ccc2c(c1)nc(C(C)c1ccc(CC(C)C)cc1)n2Cc1ccccc1C(F)(F)F` (stereo not given), in [1], the Activity amounted to 58.1%.

`Cc1ccc(COc2ccc3c(c2)nc(C(C)c2ccc(CC(C)C)cc2)n3Cc2ccccc2C(F)(F)F)cc1` (stereo not given): the values for the Activity in assay [2] and in assay [1] were 90.5% and 92.6%, respectively.

On to `CC(C)Cc1ccc(C(C)c2nc3cc(OCc4ccc(C(F)(F)F)cc4)ccc3n2Cc2ccccc2C(F)(F)F)cc1` (stereo not given), for which the values for the Activity in assay [2] and in assay [1] were 94.3% and 91.7%, respectively.

As for `CC(C)Cc1ccc(C(C)c2nc3cc(OCc4ccc(Br)cc4)ccc3n2Cc2ccccc2C(F)(F)F)cc1` (stereo not given), the Activity turned out to be 94.4% in assay [2] and 108% in assay [1].

The values are drawn from ChEMBL document CHEMBL3865817, “Synthesis and biological evaluation of C(5)-substituted derivatives of leukotriene biosynthesis inhibitor BRP-7” (Eur J Med Chem, 2016).
